# Compound activity: PubChem, several laboratories
# This is a sample that favours compounds with a hit; in the whole collection about 9.2% have one here.
# Autophagy HCS = autophagy modulation, high-content screen; MEF GFP-LC3 puncta imaging; test concentration mostly 10 µM; 190,000 tested, 0.98% active; calls only at 10 µM (by protocol);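 active = percentage of spot-positive cells more than 3 SD above its plate mean, without a fluorescence outlier flag or 80% toxicity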;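 also: spot-positive cell cutoff set from DMSO-treated cells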
# PTEN del growth = PTEN-deleted cell growth suppression; HCT116 PTEN-null viability, CellTiter-Glo, 60 h; stronger effect = lower value; viability, % at 10 µM; 140,000 tested, 1.2% active; AID 827;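 active = viability at or below a set limit, 4 SD under the median of all tested compounds, cut at about 3.7% in these data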;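 also: PTEN knockout HCT116 line with beta catenin targeted HCT116 as companion control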
# Dynein transport = dynein cargo transport inhibition; z-score, hits read low; 3617.4 mouse cells, GR-EGFP nuclear translocation imaging; test concentration mostly 20 µM; stimulated with dexamethasone, 1 µM; stronger effect = lower value; 220,000 tested, 0.47% active;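 active = plate z-score of nuclear minus cytoplasmic receptor signal below a set negative limit, without overly bright fluorescence or cell loss, cut at about -3.5 in these data, passing the limit was not always enough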;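 also: z-score of nuclear minus cytoplasmic ring GR-EGFP intensity difference per well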
#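 Buffer or medium: tet-free medium with charcoal-stripped serum / Also added: dexamethasone agonist, 1.0 µM final, for 30 min / Timing: induction 48 h, compound 1 h, agonist 30 min / Measured by: high-content fluorescence imaging after fixation / Read-out: nuclear-to-cytoplasmic GR-EGFP distribution per well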
# L major viab = reduces viability of Leishmania major promastigotes; inhibition, % at 10 µM; 200,000 tested, 9% active; AID 1063; resazurin fluorescence viability; in the data active = inhibition above about 50%;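 also: promastigotes grown with compound for 44 hours at 28 °C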
# bCat KO growth = beta-catenin-lacking colon tumor cell growth suppression. HCT116 beta-catenin knockout viability, CellTiter-Glo, 60 h; stronger effect = lower value. viability, % at 10 µM. 140,000 tested, 1.5% active. AID 818;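 active = viability at or under a set limit, the compound median less 4 SD, cut at about 6% in these data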;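 also: 0% = Hyamine 1622 control at 20 µM and 100% = untreated cell control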
# Numbers without * were called inactive; i = inactive; ? = inconclusive; / = no result given; + = active, no number.
SMILES,Autophagy HCS,PTEN del growth,Dynein transport,L major viab,bCat KO growth
Cc1ccc(N2CC(C(=O)Nc3nnc(SCC(=O)Nc4cc(C)on4)s3)CC2=O)cc1 (stereo not given),i,86,0.32,60*,85
O=C(NCCOc1ccccc1F)c1ccccc1SCc1ccc(F)cc1,i,75,0.63,54*,81
O=C(/C=C/c1ccc(N2CCCCC2)c([N+](=O)[O-])c1)c1ccc(S(=O)(=O)N2CCCC2)cc1,i,0.7*,-0.5,100*,0.9*
Cc1ccc(-n2c(O)c(C=Nc3ccc4c(c3)OCO4)c3ccccc3c2=O)cc1C,+,2.4*,-0.6,0,2.0*
O=C(Nc1ccc([N+](=O)[O-])cc1)c1cc(-c2ccccn2)nc2c(Cl)cccc12,+,/,-0.49,-4,/
O=C(O)C1CCCN(S(=O)(=O)c2ccc(Br)cc2)C1 (stereo not given),i,97,-0.89,-9,99
COc1ccccc1OCCCCN1CCN(c2ccccc2OC)CC1,i,60,2.3,2,56
COc1ccc(/C=C/C2=CCN(Cc3ccc(OC)cc3)CC2)cc1,i,/,0.42,91*,/
COc1cc(N2CCCC2)c(OC)cc1/C=C(/C#N)c1ccc(Br)cc1,?,83,0.25,-1,86
CCCNC(=O)c1ccccc1NC(=O)CN(c1ccccc1OCC)S(C)(=O)=O,i,107,-0.39,-4,104
CCNS(=O)(=O)c1ccc(CCC(=O)Nc2ccc(C(=O)OC)cc2)cc1,i,/,-0.9,6,/
COc1ccc(CCN2C(=O)CC(N3CCN(C/C=C/c4ccccc4)CC3)C2=O)cc1OC (stereo not given),/,/,-0.25,/,/
Cc1cc(O)c(/C=N/Nc2cccc(Cl)c2)c(=O)o1,i,99,0.46,94*,87
CCC(C)C(NC(=O)C(C)NC(=O)CNC(=O)OC(C)(C)C)C(N)=O (stereo not given),i,/,-0.86,-2,/
CCN(CC)CCCNc1nc(-c2ccccc2)nc2ccccc12,i,67,0.63,72*,61
Cc1ccc(NC(=O)COC(=O)CNC(=O)c2cccc([N+](=O)[O-])c2)cc1S(=O)(=O)N1CCCCCC1,i,88,-0.18,17,87
CC(=O)N1CCc2cc(Br)cc(S(=O)(=O)NCCN3CCCCC3C)c21 (stereo not given),i,111,-0.35,99*,102
O=C(c1ccccc1)C1CCc2occc2C1=O (stereo not given),i,112,-1.7,-3,106
COc1ccc(C2=NN(C(=O)CN3CCCCC3)C(c3ccc(C)cc3)C2)cc1 (stereo not given),i,/,-0.17,73*,/
COc1ccc(CCNC(=O)C(=O)NCc2cccs2)cc1OC,i,/,0.47,-3,/
COc1nc(N2CCOCC2)nc(C)c1[N+](=O)[O-],i,96,0.62,62*,96
COc1ccc(C(=O)NC(Nc2ccc(C)cc2)C(Cl)(Cl)Cl)cc1 (stereo not given),i,81,1.9,75*,79
Cc1ccc(C(=O)N/C(=C\c2ccc(-c3ccc(Br)cc3)o2)C(=O)NC2CCS(=O)(=O)C2)cc1 (stereo not given),i,87,-0.46,-7,82
N=c1c(C(=O)NCc2ccc(F)cc2)cc2c(=O)n3ccccc3nc2n1Cc1cccnc1,i,62,-0.071,71*,79
Cc1ccc(C(=O)O)cc1NC(=O)CCc1ccccc1,+,/,-0.68,-4,/
SMILES,Autophagy HCS,PTEN del growth,Dynein transport,L major viab,bCat KO growth
C[n+]1cccc2ccc3c(c21)OC(N)=C(C#N)C3c1ccccc1 (stereo not given),/,/,-0.29,/,/
CCCOc1ccc(NC(=O)CC2C(=O)N(CC)C(=S)N2CCNC(C)=O)cc1 (stereo not given),i,82,-0.17,-8,90
CCOc1ccc(S(=O)(=O)Nc2cc(OC)ccc2OC)cc1,+,9,-0.44,-3,14
COc1ccc(C2CC(c3ccccc3Cl)Nc3ncnn32)cc1OC (stereo not given),i,88,0.34,76*,99
C=CCNCCOCCOc1ccc(Cl)cc1C(C)(C)C,i,83,-0.26,100*,78
CCOC(=O)C1CCN(Cc2ccc(O)c3ncccc23)CC1,i,1.9*,-0.66,95*,3.0*
COc1cc(Cl)c(C)cc1NC(=O)CNC(=O)Cn1cnc2ccccc2c1=O,i,93,0.22,0,93
CCOc1ccc(CCNC(=O)c2ccc(CNS(=O)(=O)c3ccccc3)cc2)cc1OCC,i,71,0.33,53*,80
Cc1onc(-c2ccccc2)c1C(=O)Nc1sc2c(c1C(N)=O)CCC2,i,86,-0.39,24,80
O=S(=O)(Nc1nc2ccccc2nc1NCC1CCCO1)c1cc(Cl)ccc1Cl (stereo not given),/,/,-0.93,/,/
